Source: ChEMBL document CHEMBL1649560, “Beta-lactamase-mediated beta-lactam resistance in Campylobacter species: prevalence of Cj0299 (bla OXA-61) and evidence for a novel beta-Lactamase in C. jejuni” (2009)

Legend:
Type in all cases: functional
Campylobacter jejuni [1] = test: Antibacterial activity against bla gene-positive and nitrocefin reaction-positive beta-lactamase harboring Campylobacter jejuni isolate P1650 by NCCLS agar doubling dilution method in presence of clavulanic acid
Summary of the method: (§1)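 MICs by agar doubling dilution per the NCCLS (now CLSI) Campylobacter Working Group method. Isolates came from UK chicken flocks (feces, ceca or farm environment), 2000–2006. C. jejuni NCTC 11168 and C. coli NCTC 11366 served as control strains. The ampicillin resistance cutoff was 8 μg/ml; BSAC/CLSI Enterobacteriaceae guidelines were used for other agents.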

Campylobacter jejuni [2] = test: Antibacterial activity against bla gene-positive and nitrocefin reaction-positive beta-lactamase harboring Campylobacter jejuni isolate P1093 by NCCLS agar doubling dilution method in presence of clavulanic acid
Summary of the method: (§2)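 MICs of β-lactams by agar doubling dilution following the NCCLS (CLSI) Campylobacter Working Group procedure, with C. jejuni NCTC 11168 and C. coli NCTC 11366 as controls. Isolates were from UK poultry flocks. β-Lactamase status was set by Cj0299 PCR (281-bp amplimer) and by a nitrocefin colour change of sonicated lysate within 5 min, or within 30 min on repeat.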

Campylobacter jejuni [3] = test: Antibacterial activity against Campylobacter jejuni isolate P338 harboring blaOXA-61::cat gene by NCCLS agar doubling dilution method in presence of clavulanic acid
Summary of the method: (§3)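 Agar doubling dilution MICs (NCCLS/CLSI Campylobacter Working Group method) against Cj0299-inactivated mutants. Mutants were made by transforming the C. jejuni isolate with pCI and selecting on Mueller-Hinton agar with 10 μg/ml chloramphenicol for 3–5 days. Chromosomal insertion was confirmed by PCR with Cj0299 and cat primers.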

Campylobacter jejuni [4] = test: Antibacterial activity against bla gene-positive and nitrocefin reaction-negative beta-lactamase harboring Campylobacter jejuni isolate NCTC 11168 by NCCLS agar doubling dilution method in presence of clavulanic acid; summary of the method: as §2
Campylobacter jejuni [5] = test: Antibacterial activity against bla gene-positive and nitrocefin reaction-positive beta-lactamase harboring Campylobacter jejuni isolate P1730 by NCCLS agar doubling dilution method in presence of clavulanic acid; summary of the method: as §1
Campylobacter jejuni [6] = test: Antibacterial activity against bla gene-positive and nitrocefin reaction-positive beta-lactamase harboring Campylobacter jejuni isolate P1618 by NCCLS agar doubling dilution method in presence of clavulanic acid; summary of the method: as §2
Campylobacter jejuni [7] = test: Antibacterial activity against bla gene-positive and nitrocefin reaction-positive beta-lactamase harboring Campylobacter jejuni isolate P338 by NCCLS agar doubling dilution method in presence of clavulanic acid; summary of the method: as §1
Campylobacter jejuni [8] = test: Antibacterial activity against Campylobacter jejuni isolate P270 harboring blaOXA-61::cat gene by NCCLS agar doubling dilution method in presence of clavulanic acid
Campylobacter jejuni [9] = test: Antibacterial activity against bla gene-positive and nitrocefin reaction-positive beta-lactamase harboring Campylobacter jejuni isolate P790 by NCCLS agar doubling dilution method in presence of clavulanic acid; summary of the method: as §1
Campylobacter coli [10] = test: Antibacterial activity against bla-positive and beta-lactamase-weakly positive Campylobacter coli isolate P1627 by NCCLS agar doubling dilution method in presence of clavulanic acid
Summary of the method: (§4)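 MICs by agar doubling dilution following the NCCLS (CLSI) Campylobacter Working Group procedure, applied to ampicillin- and amoxicillin-resistant isolates from UK chicken flocks (2000–2006). C. jejuni NCTC 11168 and C. coli NCTC 11366 served as control strains. Resistance was called at an ampicillin cutoff of 8 μg/ml. Other agents were judged against Enterobacteriaceae guidelines (BSAC, CLSI).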

Campylobacter jejuni [11] = test: Antibacterial activity against Campylobacter jejuni by NCCLS agar doubling dilution method; summary of the method: as §4
Campylobacter coli [12] = test: Antibacterial activity against bla gene-positive and nitrocefin reaction-positive beta-lactamase harboring Campylobacter coli isolate P1826 by NCCLS agar doubling dilution method in presence of clavulanic acid; summary of the method: as §2
Campylobacter coli [13] = test: Antibacterial activity against bla gene-positive and nitrocefin reaction-positive beta-lactamase harboring Campylobacter coli isolate P321 by NCCLS agar doubling dilution method in presence of clavulanic acid; summary of the method: as §2
Campylobacter jejuni [14] = test: Antibacterial activity against bla gene-positive and nitrocefin reaction-negative beta-lactamase harboring Campylobacter jejuni isolate P1699 by NCCLS agar doubling dilution method in presence of clavulanic acid; summary of the method: as §2
Campylobacter jejuni [15] = test: Antibacterial activity against Campylobacter jejuni isolate P1093 harboring blaOXA-61::cat gene by NCCLS agar doubling dilution method in presence of clavulanic acid; summary of the method: as §3
Campylobacter jejuni [16] = test: Antibacterial activity against bla gene-negative and nitrocefin reaction-negative beta-lactamase harboring Campylobacter jejuni isolate P850 by NCCLS agar doubling dilution method in presence of clavulanic acid; summary of the method: as §2
Campylobacter jejuni [17] = test: Antibacterial activity against Campylobacter jejuni by NCCLS agar doubling dilution method in presence of clavulanic acid; summary of the method: as §4
Campylobacter jejuni [18] = test: Antibacterial activity against bla gene-positive and nitrocefin reaction-positive beta-lactamase harboring Campylobacter jejuni isolate P316 by NCCLS agar doubling dilution method in presence of clavulanic acid; summary of the method: as §1
Campylobacter jejuni [19] = test: Antibacterial activity against bla gene-positive and nitrocefin reaction-negative beta-lactamase harboring Campylobacter jejuni isolate P1698 by NCCLS agar doubling dilution method in presence of clavulanic acid; summary of the method: as §2
Campylobacter jejuni [20] = test: Antibacterial activity against bla gene-negative and nitrocefin reaction-positive beta-lactamase harboring Campylobacter jejuni isolate P843 by NCCLS agar doubling dilution method in presence of clavulanic acid; summary of the method: as §2
Campylobacter jejuni [21] = test: Antibacterial activity against bla gene-positive and nitrocefin reaction-positive beta-lactamase harboring Campylobacter jejuni isolate P286 by NCCLS agar doubling dilution method in presence of clavulanic acid; summary of the method: as §1
Campylobacter jejuni [22] = test: Antibacterial activity against bla gene-positive and nitrocefin reaction-positive beta-lactamase harboring Campylobacter jejuni isolate P285 by NCCLS agar doubling dilution method in presence of clavulanic acid; summary of the method: as §1
Campylobacter jejuni [23] = test: Antibacterial activity against bla gene-negative and nitrocefin reaction-positive beta-lactamase harboring Campylobacter jejuni isolate P854 by NCCLS agar doubling dilution method in presence of clavulanic acid; summary of the method: as §2
Campylobacter jejuni [24] = test: Antibacterial activity against bla gene-negative and nitrocefin reaction-negative beta-lactamase harboring Campylobacter jejuni isolate P1962 by NCCLS agar doubling dilution method in presence of clavulanic acid; summary of the method: as §2
Campylobacter coli [25] = test: Antibacterial activity against Campylobacter coli by NCCLS agar doubling dilution method; summary of the method: as §4
Campylobacter jejuni [26] = test: Antibacterial activity against bla gene-negative and nitrocefin reaction-negative beta-lactamase harboring Campylobacter jejuni isolate P835 by NCCLS agar doubling dilution method in presence of clavulanic acid; summary of the method: as §2
Campylobacter jejuni [27] = test: Antibacterial activity against bla gene-positive and nitrocefin reaction-positive beta-lactamase harboring Campylobacter jejuni isolate P305 by NCCLS agar doubling dilution method in presence of clavulanic acid; summary of the method: as §1
Campylobacter coli [28] = test: Antibacterial activity against Campylobacter coli by NCCLS agar doubling dilution method in presence of clavulanic acid; summary of the method: as §4
Campylobacter jejuni [29] = test: Antibacterial activity against bla gene-positive and nitrocefin reaction-positive beta-lactamase harboring Campylobacter jejuni isolate P790 by NCCLS agar doubling dilution method; summary of the method: as §1
Campylobacter jejuni [30] = test: Antibacterial activity against bla gene-positive and nitrocefin reaction-positive beta-lactamase harboring Campylobacter jejuni isolate P1618 by NCCLS agar doubling dilution method; summary of the method: as §2
Campylobacter jejuni [31] = test: Antibacterial activity against bla gene-positive and nitrocefin reaction-negative beta-lactamase harboring Campylobacter jejuni isolate P1698 by NCCLS agar doubling dilution method; summary of the method: as §2
Campylobacter jejuni [32] = test: Antibacterial activity against bla gene-positive and nitrocefin reaction-positive beta-lactamase harboring Campylobacter jejuni isolate P338 by NCCLS agar doubling dilution method; summary of the method: as §1
Campylobacter jejuni [33] = test: Antibacterial activity against bla gene-positive and nitrocefin reaction-positive beta-lactamase harboring Campylobacter jejuni isolate P1650 by NCCLS agar doubling dilution method; summary of the method: as §2
Campylobacter jejuni [34] = test: Antibacterial activity against bla gene-negative and nitrocefin reaction-negative beta-lactamase harboring Campylobacter jejuni isolate P850 by NCCLS agar doubling dilution method; summary of the method: as §2
Campylobacter jejuni [35] = test: Antibacterial activity against bla gene-positive and nitrocefin reaction-negative beta-lactamase harboring Campylobacter jejuni isolate P1699 by NCCLS agar doubling dilution method; summary of the method: as §2
Campylobacter jejuni [36] = test: Antibacterial activity against bla gene-negative and nitrocefin reaction-negative beta-lactamase harboring Campylobacter jejuni isolate P1962 by NCCLS agar doubling dilution method; summary of the method: as §2
Campylobacter coli [37] = test: Antibacterial activity against bla gene-positive and nitrocefin reaction-positive beta-lactamase harboring Campylobacter coli isolate P1826 by NCCLS agar doubling dilution method; summary of the method: as §2
Campylobacter jejuni [38] = test: Antibacterial activity against bla gene-positive and nitrocefin reaction-positive beta-lactamase harboring Campylobacter jejuni isolate P316 by NCCLS agar doubling dilution method; summary of the method: as §1
Campylobacter jejuni [39] = test: Antibacterial activity against bla gene-positive and nitrocefin reaction-positive beta-lactamase harboring Campylobacter jejuni isolate P1730 by NCCLS agar doubling dilution method; summary of the method: as §1
Campylobacter jejuni [40] = test: Antibacterial activity against bla gene-negative and nitrocefin reaction-negative beta-lactamase harboring Campylobacter jejuni isolate P835 by NCCLS agar doubling dilution method; summary of the method: as §2
Campylobacter jejuni [41] = test: Antibacterial activity against Campylobacter jejuni isolate P270 harboring blaOXA-61::cat gene by NCCLS agar doubling dilution method
Campylobacter jejuni [42] = test: Antibacterial activity against bla gene-negative and nitrocefin reaction-positive beta-lactamase harboring Campylobacter jejuni isolate P854 by NCCLS agar doubling dilution method; summary of the method: as §2
Campylobacter jejuni [43] = test: Antibacterial activity against bla gene-positive and nitrocefin reaction-positive beta-lactamase harboring Campylobacter jejuni isolate P305 by NCCLS agar doubling dilution method; summary of the method: as §1
Campylobacter jejuni [44] = test: Antibacterial activity against bla gene-positive and nitrocefin reaction-positive beta-lactamase harboring Campylobacter jejuni isolate P1093 by NCCLS agar doubling dilution method; summary of the method: as §2
Campylobacter jejuni [45] = test: Antibacterial activity against Campylobacter jejuni isolate P1093 harboring blaOXA-61::cat gene by NCCLS agar doubling dilution method; summary of the method: as §3
Campylobacter coli [46] = test: Antibacterial activity against bla-positive and beta-lactamase-weakly positive Campylobacter coli isolate P1627 by NCCLS agar doubling dilution method; summary of the method: as §1
Campylobacter coli [47] = test: Antibacterial activity against bla gene-positive and nitrocefin reaction-positive beta-lactamase harboring Campylobacter coli isolate P321 by NCCLS agar doubling dilution method; summary of the method: as §2
Campylobacter jejuni [48] = test: Antibacterial activity against bla gene-negative and nitrocefin reaction-positive beta-lactamase harboring Campylobacter jejuni isolate P843 by NCCLS agar doubling dilution method; summary of the method: as §2
Campylobacter jejuni [49] = test: Antibacterial activity against Campylobacter jejuni isolate P338 harboring blaOXA-61::cat gene by NCCLS agar doubling dilution method; summary of the method: as §3
Campylobacter jejuni [50] = test: Antibacterial activity against bla gene-positive and nitrocefin reaction-positive beta-lactamase harboring Campylobacter jejuni isolate P286 by NCCLS agar doubling dilution method; summary of the method: as §1
Campylobacter jejuni [51] = test: Antibacterial activity against bla gene-positive and nitrocefin reaction-positive beta-lactamase harboring Campylobacter jejuni isolate P285 by NCCLS agar doubling dilution method; summary of the method: as §1
Campylobacter jejuni [52] = test: Antibacterial activity against bla gene-positive and nitrocefin reaction-negative beta-lactamase harboring Campylobacter jejuni NCTC 11168 by NCCLS agar doubling dilution method; summary of the method: as §2

O=C(O)[C@H]1/C(=C/CO)O[C@@H]2CC(=O)N21 [CLAVULANIC ACID]
4 µg/mL: MIC (Campylobacter jejuni [1]) | MIC (Campylobacter coli [10]) | MIC50 (Campylobacter jejuni [11]) | MIC (Campylobacter jejuni [14]) | MIC (Campylobacter jejuni [16]) | MIC50 (Campylobacter jejuni [17]) | MIC (Campylobacter jejuni [20]) | MIC (Campylobacter jejuni [23])
0.5 µg/mL: MIC (Campylobacter jejuni [15]) | MIC (Campylobacter jejuni [24]) | MIC (Campylobacter jejuni [26])
0.25 µg/mL: MIC (Campylobacter jejuni [8])
8 µg/mL: MIC (Campylobacter jejuni [5]) | MIC (Campylobacter jejuni [7]) | MIC90 (Campylobacter jejuni [11]) | MIC (Campylobacter coli [12]) | MIC (Campylobacter coli [13]) | MIC90 (Campylobacter jejuni [17]) | MIC (Campylobacter jejuni [18]) | MIC (Campylobacter jejuni [21]) | MIC (Campylobacter jejuni [22]) | MIC (Campylobacter jejuni [27])
32 µg/mL: MIC (Campylobacter jejuni [2]) | MIC90 (Campylobacter coli [25]) | MIC90 (Campylobacter coli [28])
1 µg/mL: MIC (Campylobacter jejuni [3]) | MIC (Campylobacter jejuni [4]) | MIC (Campylobacter jejuni [19])
16 µg/mL: MIC (Campylobacter jejuni [9]) | MIC50 (Campylobacter coli [25]) | MIC50 (Campylobacter coli [28])
2 µg/mL: MIC (Campylobacter jejuni [6])

C[C@@H](O)[C@H]1C(=O)N2C(C(=O)O)=C(SCCNC=N)C[C@H]12 [IMIPENEM ANHYDROUS]
0.015 µg/mL: MIC (Campylobacter jejuni [30]) | MIC (Campylobacter jejuni [36]) | MIC (Campylobacter jejuni [39]) | MIC (Campylobacter jejuni [51])
0.12 µg/mL: MIC (Campylobacter jejuni [29]) | MIC (Campylobacter jejuni [44]) | MIC (Campylobacter jejuni [45]) | MIC (Campylobacter coli [46]) | MIC (Campylobacter coli [47]) | MIC90 (Campylobacter coli [25])
0.25 µg/mL: MIC (Campylobacter jejuni [50])
0.03 µg/mL: MIC (Campylobacter jejuni [35]) | MIC (Campylobacter coli [37]) | MIC50 (Campylobacter jejuni [11]) | MIC (Campylobacter jejuni [41]) | MIC (Campylobacter jejuni [49]) | MIC (Campylobacter jejuni [52])
0.06 µg/mL: MIC (Campylobacter jejuni [31]) | MIC (Campylobacter jejuni [32]) | MIC (Campylobacter jejuni [33]) | MIC (Campylobacter jejuni [34]) | MIC (Campylobacter jejuni [38]) | MIC90 (Campylobacter jejuni [11]) | MIC (Campylobacter jejuni [40]) | MIC (Campylobacter jejuni [42]) | MIC (Campylobacter jejuni [43]) | MIC (Campylobacter jejuni [48]) | MIC50 (Campylobacter coli [25])
